Assay results: publication PMC12796350 (Scientific Reports, 2025)
Where two headings read alike, the source gives them in different places.

How the values were obtained:
[1] = test system: HTB-140 (human melanoma) cells; test: MTT cytotoxicity assay, HTB-140; assay type: cell-based; conditions: for IC50: 72 h, read-out: IC50 HTB-140; for SI HTB-140 (Selectivity Index): SI = IC50 for normal cell line (HaCaT)/IC50 cancer cell line
Method in brief: (§1)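 Cells were seeded in 96-well plates at 1 × 10^4 per well in DMEM with 2% FBS and exposed 72 h to a range of test-compound concentrations. MTT (0.5 mg/mL) was added for 4 h, and formazan was dissolved in 0.04 M HCl/isopropanol. A570 was read relative to untreated control. […] SI = IC50 in HaCaT keratinocytes / IC50 in the cancer line. Mean SD.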

[2] = test system: A549 (human lung adenocarcinoma) cells; test: MTT cytotoxicity assay, A549; assay type: cell-based; conditions: for IC50: read-out: IC50 A549; for SI A549 (Selectivity Index): SI = IC50 for normal cell line (HaCaT)/IC50 cancer cell line
Method in brief: as §1

[3] = test system: HeLa (human cervical cancer) cells; test: MTT cytotoxicity assay, HeLa; assay type: cell-based; conditions: for IC50: 72 h, read-out: IC50 HeLa; for SI HeLa (Selectivity Index): SI = IC50 for normal cell line (HaCaT)/IC50 cancer cell line
Method in brief: as §1

[4] = test system: SW620 (human colorectal cancer) cells; test: MTT cytotoxicity assay, SW620; assay type: cell-based; conditions: for SI SW620 (Selectivity Index): SI = IC50 for normal cell line (HaCaT)/IC50 cancer cell line
Method in brief: as §1

[5] = test system: HaCaT (immortalized human keratinocytes); test: MTT cytotoxicity assay, HaCaT normal cells; assay type: cell-based; conditions: 72 h, read-out: IC50 HaCaT (normal cells)
[6] = test system: A549 cells; test: Apoptosis, Annexin V-FITC/7-AAD flow cytometry, A549; assay type: cell-based, human; conditions: for cells in late apoptosis or necrosis: A549, IC50 concentration, 72 h
Method in brief: (§2)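 Human HTB-140, A549, HeLa, SW620 or HaCaT cells were grown in DMEM with 2% FBS at 1 × 10^4 cells per well and preincubated 72 h with test compound. Camptothecin, 4 µM for 4 h, served as the positive control. Cells were dual-stained with Annexin V-FITC and 7-AAD, and 10,000 cells were analysed by flow cytometry. Annexin+/7-AAD− cells counted as early apoptotic; Annexin+/7-AAD+ as late apoptotic or necrotic.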

[7] = test system: interleukin-6 (IL-6) release, HTB-140 cells; test: IL-6 level by ELISA, HTB-140; assay type: cell-based, human; conditions: HTB-140, IC50 dose, 72 h
Method in brief: (§3)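 Cells were seeded at 1 × 10^4 per well in DMEM with 2% FBS and exposed to test compound for 72 h. IL-6 in the culture supernatant was measured with a commercial ELISA kit and compared with untreated control. Data are mean ± SD from three independent experiments, each run in triplicate, compared by Student's t-test.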

[8] = test system: interleukin-6 (IL-6) release, SW620 cells; test: IL-6 level by ELISA, SW620; assay type: cell-based, human; conditions: SW620, IC50 dose, 72 h
Method in brief: as §3

[9] = test system: HTB-140 cells; test: Apoptosis, Annexin V-FITC/7-AAD flow cytometry, HTB-140; assay type: cell-based, human
Method in brief: as §2

[10] = test system: HeLa cells; test: Apoptosis, Annexin V-FITC/7-AAD flow cytometry, HeLa; assay type: cell-based, human; conditions: 4 µM, 4 h
Method in brief: as §2

[11] = test system: HaCaT cells; test: Apoptosis, Annexin V-FITC/7-AAD flow cytometry, HaCaT; assay type: cell-based, human; conditions: 4 µM, 4 h
Method in brief: as §2

[12] = test system: SW620 cells; test: Apoptosis, Annexin V-FITC/7-AAD flow cytometry, SW620; assay type: cell-based, human; conditions: SW620, 4 µM, 4 h
Method in brief: as §2

[13] = test system: HTB-140 cells; test: LDH release assay, HTB-140; assay type: cell-based, human; conditions: 25 µM, 72 h
[14] = test system: HaCaT cells; test: LDH release assay, HaCaT; assay type: cell-based, human; conditions: 25 µM, 72 h
[15] = test system: interleukin-6 (IL-6) release, A549 cells; test: IL-6 level by ELISA, A549; assay type: cell-based, human; conditions: A549, IC50 dose, 72 h
Method in brief: as §3

[16] = test system: interleukin-6 (IL-6) release, HeLa cells; test: IL-6 level by ELISA, HeLa; assay type: cell-based, human; conditions: IC50 dose, 72 h
Method in brief: as §3

[17] = Homo sapiens, SW-620, 72 h, read-out: IC50 SW620, MTT, 72 h, mean SD
[18] = read-out: IC50 SW620, MTT, 72 h, mean SD
[19] = HTB-140, IC50 concentration, 72 h

SMILES	IC50 ([1]; Homo sapiens) [µM]	SI HTB-140 (Selectivity Index) [1]	IC50 ([2]; Homo sapiens, A549, 72 h) [µM]	SI A549 (Selectivity Index) [2]	IC50 ([3]; Homo sapiens, HeLa) [µM]	SI HeLa (Selectivity Index) [3]	IC50 [4, 17] [µM]	SI SW620 (Selectivity Index) [4]	IC50 ([5]; Homo sapiens, HaCaT) [µM]	other results
CCc1cc(=O)c2c(OCC(O)CNC(C)(C)C)c3ccoc3c(OC)c2o1 (stereo not shown) [Compound 8, 7-ethyl-9-methoxy-4-[3-(tert-butylamino)-2-hydroxypropoxy]-5H-furo[3,2-g][1] benzopyran-5-one]	31.3 ± 2.6	1.47	38.4 ± 7.3	1.20	33.4 ± 4.6	1.38	26.3 ± 4.3	1.75	46.1 ± 7.3	–
COc1cccc2c1C(=O)c1c(O)c3c(c(O)c1C2=O)C[C@@](O)(C(=O)CO)C[C@@H]3O[C@H]1C[C@H](N)[C@H](O)[C@H](C)O1 [Ref 2, doxorubicin, reference compound]	0.5 ± 0.21	–	0.9 ± 0.19	–	0.6 ± 0.14	–	0.7 ± 0.16	–	–	–
CCc1cc(=O)c2c(OCC(O)CN3CCC(C)CC3)c3ccoc3c(OC)c2o1 (stereo not shown) [Compound 5, 7-ethyl-9-methoxy-4-[2-hydroxy-3-(4-methylpiperidin-1-yl)propoxy]-5H-furo[3,2-g][1]benzopyran-5-one]	29.4 ± 4.9	1.49	43.8 ± 8.3	1.00	32.6 ± 3.7	1.34	26.3 ± 3.3	1.67	43.8 ± 8.3	–
CCc1cc(=O)c2c(OCC(O)CNC(C)C)c3ccoc3c(OC)c2o1 (stereo not shown) [Compound 4, 7-ethyl-9-methoxy-4-{2-hydroxy-3-[(propan-2-yl)amino]propoxy}-5H-furo[3,2-g][1]benzopyran-5-one]	18.2 ± 3.6	2.32	32.3 ± 7.9	1.31	27.4 ± 6.5	1.54	11.4 to 11.5	3.68	42.3 ± 7.9	IC50 [4, 18]: 11.5 ± 6.6 µM; cells in late apoptosis or necrosis [6]: 55.6%; reduction of IL-6 release vs control [7]: strongest effect; reduction of IL-6 secretion vs control [8]: around 50%
CCc1cc(=O)c2c(OCC(O)CN3CCOCC3)c3ccoc3c(OC)c2o1 (stereo not shown) [Compound 9, 7-ethyl-9-methoxy-4-[2-hydroxy-3-(morpholin-4-yl)propoxy]-5H-furo[3,2-g][1] benzopyran-5-one]	23.4 ± 2.6	2.29	37.6 ± 7.3	1.43	29.5 ± 4.6	1.82	21.9 ± 4.3	2.45	53.6 ± 7.3	–
N.N.[Cl][Pt][Cl] [Ref 1, cisplatin, reference compound]	–	–	–	–	–	–	–	–	–	IC50 ([1]; MTT, mean SD): 1.4 ± 0.69 µM; IC50 ([2]; MTT, 72 h, mean SD): 2.7 ± 1.1 µM; IC50 ([3]; MTT, mean SD): 1.8 ± 0.74 µM; IC50 [4, 18]: 1.9 ± 0.9 µM; IC50 ([5]; MTT, mean SD): 2.8 ± 1.1 µM
CC[C@@]1(O)C(=O)OCc2c1cc1n(c2=O)Cc2cc3ccccc3nc2-1 [camptothecin]	–	–	–	–	–	–	–	–	–	apoptosis induction (positive control) ([9]; HTB-140, 4 µM, 4 h): induced apoptosis; apoptosis induction (positive control) ([6]; A549, 4 µM, 4 h): induced apoptosis; apoptosis induction (positive control) [10]: induced apoptosis; apoptosis induction (positive control) [11]: induced apoptosis; apoptosis induction (positive control) [12]: induced apoptosis
CCc1cc(=O)c2c(O)c3ccoc3c(OC)c2o1 [Compound 2, 7-ethyl-4-hydroxy-9-methoxy-5H-furo[3,2-g][1]benzopyran-5-one]	29.4 ± 3.4	1.58	36.5 ± 6.5	1.27	29.2 ± 3.9	1.59	17.4 ± 3.5	2.67	46.5 ± 8.5	LDH release [13]: 30.4%; LDH release [14]: 13.5%; cells in early apoptosis [9, 19]: 19.5%; cells in late apoptosis or necrosis [9, 19]: 20.8%; cells in late apoptosis or necrosis [6]: 63.2%; IL-6 release effect vs control [15]: 38%
CCc1cc(=O)c2c(OCC(O)CN(CC)CC)c3ccoc3c(OC)c2o1 (stereo not shown) [Compound 3, 7-ethyl-9-methoxy-4-[3-(diethylamino)-2-hydroxypropoxy]-5H-furo[3,2-g][1] benzopyran-5-one]	30.1 ± 4.7	1.44	33.6 ± 4.1	1.29	34.2 ± 4.9	1.27	12.7 ± 5.1	3.41	43.3 ± 9.1	inhibition of IL-6 release vs control [16]: 48%
CCc1cc(=O)c2c(OCC(O)CN3CCCCC3)c3ccoc3c(OC)c2o1 (stereo not shown) [Compound 7, 7-ethyl-9-methoxy-4-[2-hydroxy-3-(piperidin-1-yl)propoxy]-5H-furo[3,2-g][1] benzopyran-5-one]	32.5 ± 4.1	1.60	35.2 ± 6.3	1.47	32.3 ± 3.8	1.61	28.6 ± 5.5	1.81	51.9 ± 6.3	–
CCc1cc(=O)c2c(O)c3ccoc3c(O)c2o1 [Compound 1, 7-ethyl-4,9-dihydroxy-5 H-furo[3,2-g][1]benzopyran-5-one]	30.4 ± 8.7	1.64	39.8 ± 7.9	1.25	41.5 ± 4.6	1.20	21.1 ± 4.4	2.36	49.8 ± 7.9	–
